According to PubChem BioAssay AID821 (SRMLSC, 2007):
Active and inactive are the calls of the source.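 The calls were made as follows: active = compounds whose fitted half-maximal concentration for reducing fibroblast viability is 100 µM or lower; inactive = the rest.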

test: LL 47 lung fibroblast growth inhibition, concentration-response, selectivity test for endothelial growth inhibitor program, cellular, luminescent ATP readout (AID 821); details: LL 47 lung fibroblast viability, ATP luminescence; at 20 µM (top of the series);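 also: 100% = median of untreated cell-only wells and 0% = no luminescence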
Summary of the method: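 Test system: human lung fibroblasts, LL 47 line / Amount: 1,150 cells/well / Schedule: 72 h compound treatment at 37 °C after overnight attachment / Technique: CellTiter-Glo luminescence readout of viable cells / Measure: percent viability relative to untreated wells, EC50 via 4-parameter fit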

Row | Compound | viability
1 | COc1cc(NC(=O)Nc2ccccc2)c(OC)cc1NC(=O)CN1CCCCC1 | 82.8% (inactive)
2 | Cc1ccc(Cn2c(SCC(=O)Nc3cc(C)on3)nc3ccccc3c2=O)cc1 | 80.1% (inactive)
3 | O=C(CSc1nnc(-c2cc(-c3cccs3)nc3ccccc23)o1)NC1CCCCC1 | 98.4% (inactive)
4 | C=CCn1c(O)c(C2=c3ccccc3=NC2=O)s/c1=N/c1nccs1 | 88% (inactive)
5 | Cc1oc(-c2ccccc2F)nc1CN1CCC(C(=O)NCCC2=CCCCC2)CC1 | 83.4% (inactive)
6 | O=C(Nc1ccc2c(c1)OCO2)c1cc(C2CC2)on1 | 104% (inactive)
7 | O=C(COc1ccc(Cl)cc1)Nc1ccccc1C(=O)NCc1ccco1 | 82.7% (inactive)
8 | O=C1C2C3C=CC(CO)(O3)C2C(=O)N1c1ccccc1-c1ccccc1 (centres undefined) | 91.7% (inactive)
9 | CC(=O)Oc1ccc(N2C(=O)C3C(C2=O)C2(C)C=CC3(C)O2)cc1 (centres undefined) | 103% (inactive)
10 | COc1ccc2[nH]cc(C(=O)CN3CCN(C4CCCCC4)CC3)c2c1 | 103% (inactive)
11 | COc1ccccc1C1CC(c2c(-c3ccccc3)c3cc(Cl)ccc3[nH]c2=O)=NN1S(C)(=O)=O (centres undefined) | 83.6% (inactive)
12 | CC1CCCC(NC(=O)C2CCN(S(=O)(=O)N3CCC4(CC3)OCCO4)CC2)C1C (centres undefined) | 100% (inactive)
13 | COc1ccc(-c2noc(-c3ccc(Br)o3)n2)cc1OC | 116% (inactive)
14 | N#C/C(=C/c1ccc(N2CCCCCC2)o1)c1ccc(Cl)cc1 | 100% (inactive)
15 | CC(=O)Oc1ccc(N(C(C)=O)S(=O)(=O)c2cccs2)c2ccccc12 | 95.7% (inactive)
16 | CC1CCc2sc3nc(N4CCN(CCO)CC4)n4ncnc4c3c2C1 (centres undefined) | 96.4% (inactive)
17 | Cc1cc(S(=O)(=O)N2CCN(Cc3ccc4c(c3)OCO4)CC2)cc(C)c1N1CCCC1=O | 100% (inactive)
18 | COc1ccc(CN2CCn3ncc(C(=O)Nc4cc(C)cc(C)c4)c3C2=O)cc1 | 105% (inactive)
19 | CC1(C)Cc2c(C#N)c(N3CCN(C(=O)c4ccco4)CC3)nc(Cc3ccccc3)c2CO1 | 87.4% (inactive)
20 | CCn1c(SCC(=O)Nc2ccc3c(c2)oc2ccccc23)nnc1-c1ccc(N)cc1 | 97.6% (inactive)
21 | Cc1ccc2c(c1)[nH]c1c(N3CCN(Cc4ccccc4)CC3)ncnc12 | 88.3% (inactive)
22 | Cc1ccc(-c2nc3cccnc3o2)cc1NC(=O)COc1ccc(C(C)(C)C)cc1 | 99.4% (inactive)
23 | CC(C)COc1ccc2[nH]c3c(c2c1)CCCC3=O | 101% (inactive)
24 | Cc1ccc2[nH]c3c(N4CCN(Cc5ccc6c(c5)OCO6)CC4)ncnc3c2c1 | 88.1% (inactive)

Row | Compound | viability
25 | CCOc1cc(/C=N\NC(=O)Cn2nc([N+](=O)[O-])cc2C)ccc1OCc1cccc2ccccc12 | 89.7% (inactive)
26 | CC(C)OC(=O)NCCOC(=O)Nc1cccc(Cl)c1 | 103% (inactive)
27 | COc1ccc(OC)c(S(=O)(=O)N(C)CC(=O)N2CCN(c3ccc(F)cc3)CC2)c1 | 106% (inactive)
28 | CCOc1cc(C(=O)CSc2nnc(CNc3ccc(Cl)cc3)o2)ccc1NC(=O)CC | 96% (inactive)
29 | c1ccc(-c2nccc(-c3ccc(-n4cnc5ccccc54)cc3)n2)cc1 | 115% (inactive)
30 | Cc1cccc(-c2nnc(NC(=O)c3ccc(Cl)cc3)o2)c1 | 87.4% (inactive)
31 | Cc1nn(-c2ccc(Cl)cc2)c2sc(C(=O)N3CCN(c4ccccn4)CC3)cc12 | 91.4% (inactive)
32 | CCCc1ccc(Oc2c(-c3ccc(O)c(C)c3O)n[nH]c2C)cc1 | 97.3% (inactive)
33 | COc1ccc(Cl)cc1C(=O)n1nc(C)cc1C | 101% (inactive)
34 | CCCCc1ccc(Nc2nc(CCC)cc(=O)[nH]2)cc1 | 91% (inactive)
35 | c1ccc(CC2CCN(C3=Nc4cccc5cccc3c45)CC2)cc1 | 80.8% (inactive)
36 | O=C(Nc1cccnc1)c1ccc(Oc2ccccc2)cc1 | 85.3% (inactive)
37 | O=C(CCC1CCCC1)c1c(O)c2ccccc2oc1=O | 93.9% (inactive)
38 | CCCCCn1c(CN2CCN(c3cc(Cl)ccc3C)CC2)nc2c1c(=O)[nH]c(=O)n2C | 81.2% (inactive)
39 | Cc1cccc(C)c1N1CCN(c2ccc3nnc(C(F)(F)F)n3n2)CC1 | 81.7% (inactive)
40 | OCCN1CCN(c2nc(-c3ccccc3)c3cc(Cl)ccc3n2)CC1 | 85% (inactive)
41 | Cn1c(CNc2cccc(Cl)c2)nnc1SCC(=O)OC1CCCCC1 | 86.7% (inactive)
42 | Nc1c(S(=O)(=O)c2ccccc2)c2nc3ccccc3nc2n1/N=C/c1cccc(O)c1 | 94.2% (inactive)
43 | Cc1cc(C)n(CC(O)Cn2c3ccc(Br)cc3c3cc(Br)ccc32)c(=O)n1 (centres undefined) | 119% (inactive)
44 | Cc1sc2nc(SCC(=O)c3cccs3)n(Cc3ccco3)c(=O)c2c1C | 87% (inactive)
45 | CCOC(=O)c1cc2c(N)c(C(=O)c3cc(C#N)c(SC)nc3C)sc2nc1C | 101% (inactive)
46 | COC(=O)CSc1nc2ccc(NC(=O)CSc3nnnn3Cc3ccccc3)cc2s1 | 108% (inactive)
47 | COc1ccc(Cl)cc1N1CCN(CCNC(=O)Nc2ccccc2C)CC1 | 101% (inactive)
48 | COc1ccccc1-c1cc(C(=O)Nc2cc(C)n(Cc3ccc(Cl)cc3)n2)no1 | 86% (inactive)

Row | Compound | viability
49 | Cn1c(=O)cc(SCC(=O)NCC2COc3ccccc3O2)c2ccccc21 (centres undefined) | 104% (inactive)
50 | COc1ccc2[nH]c(=O)c(CN(C3CCCCC3)C(c3nnnn3Cc3ccco3)C(C)C)cc2c1 (centres undefined) | 83.2% (inactive)
51 | O=C(CCN1CCN(Cc2ccccc2)CC1)Nc1ccc(OCc2ccccc2)cc1 | 97.3% (inactive)
52 | CC(C)(C)NC(=O)c1cnn2c1NC(c1ccc(F)cc1)CC2C(F)(F)F (centres undefined) | 99% (inactive)
53 | Cc1sc2nc(SCC(=O)NCc3ccco3)n(Cc3ccccc3)c(=O)c2c1C | 98.4% (inactive)
54 | CN1C(=O)C(O)(CC(=O)c2cccc(-n3cccc3)c2)c2ccccc21 (centres undefined) | 93.7% (inactive)
55 | COc1cc2cc(C(c3nnnn3C3CCCC3)N3CCc4ccccc43)c(=O)[nH]c2cc1OC (centres undefined) | 92.9% (inactive)
56 | CCOc1c(Br)ccc2c1sc1nc[nH]c(=O)c12 | 102% (inactive)
57 | O=C(/C=C/NNC(=O)c1ccccc1)c1ccccc1 | 93.2% (inactive)
58 | CCOC(=O)c1ccc(NC(=O)CCc2nc(-c3cccc(C)c3)no2)cc1 | 107% (inactive)
59 | CCCCOc1ccc(C(=O)OC2CC(C)N(C)CC2C)cc1 (centres undefined) | 96.4% (inactive)
60 | Nc1nc(-c2ccccc2)cc(-c2ccccc2O)n1 | 104% (inactive)
61 | C/C(=N\O)c1ccc2c3ccccc3n(C)c2c1 | 111% (inactive)
62 | CC(C)(C)c1ccc(-c2nnc(SCC(=O)O)n2N)cc1 | 103% (inactive)
63 | CCOC(=O)c1ccc(NC(=O)CCc2nc(-c3ccc(C)cc3)no2)cc1 | 98.6% (inactive)
64 | Cc1ccccc1N1C(=O)CC(Sc2nnc(-c3ccccc3)o2)C1=O (centres undefined) | 90.5% (inactive)
65 | Cc1cc(=O)[nH]c2ccc(Cl)cc12 | 102% (inactive)
66 | Cc1cc(C(=O)OC(C)C(=O)Nc2cccc(S(=O)(=O)N3CCOCC3)c2)c(C)o1 (centres undefined) | 105% (inactive)
67 | COC(=O)c1cc(COc2ccc3c(c2)oc(=O)c2ccccc23)c(C)o1 | 120% (inactive)
68 | CCOc1ccc(OCc2ccc(C(=O)NCC3CCCO3)o2)cc1 (centres undefined) | 109% (inactive)
69 | CCOc1ccc(-c2n[nH]c(C)c2Oc2ccc(OC)cc2)c(O)c1 | 93.9% (inactive)
70 | COc1ccc2[nH]cc(C(=O)CN3CCN(C(=O)c4ccco4)CC3)c2c1 | 108% (inactive)
71 | O=C1CCn2nc(-c3ccc(Cl)cc3)cc2N1 | 104% (inactive)
72 | COC(=O)C1=C(O)/C(=C\c2ccc(CNC(=O)C(=O)Nc3ccc(C)c(C)c3)o2)N=C1C | 101% (inactive)

Row | Compound | viability
73 | CCOc1ccc(NC(=S)Nc2ccc(C)c([N+](=O)[O-])c2)cc1 | 121% (inactive)
74 | CC1=C(C)CS(=O)N(S(=O)(=O)c2ccc(Cl)cc2)C1 (centres undefined) | 106% (inactive)
75 | Cc1ccc(C(C)C)c(OCC(=O)Nc2ccc3c(c2)nc(CN2CCCC2)n3C)c1 | 91.9% (inactive)
76 | COc1ccc(Cl)c(N2CCN(CCCNC(=O)Nc3ccc(C)cc3)CC2)c1 | 84.9% (inactive)
77 | C=CCN1C(=Nc2cccnc2)SCC1(O)c1ccc(C)cc1 (centres undefined) | 86.4% (inactive)
78 | CCCOc1ccc(-c2nc(C#N)c(NCCCn3ccnc3)o2)cc1 | 90.9% (inactive)
79 | CCCCc1oc2ccccc2c1C(=O)c1cc(I)c(OCCN(CC)CC)c(I)c1 | 88% (inactive)
80 | COCCn1c(SCC(=O)Nc2ccc(NC(=O)c3ccco3)c(OC)c2)nc2ccccc2c1=O | 99.1% (inactive)
81 | Cc1cc(C)n(-c2nc(SCC(=O)N3CCCC3)c3c4c(sc3n2)CCCC4)n1 | 113% (inactive)
82 | COc1cccc(-c2nnc(Nc3nc4c(F)cccc4s3)o2)c1 | 84.7% (inactive)
83 | O=C1C2=C(NC(=S)NC2c2ccc(Cl)cc2)NC(c2ccc(Cl)cc2)N1c1ccc(Cl)cc1 (centres undefined) | 99.2% (inactive)
84 | Cn1c(-c2ccc3ccccc3n2)nc2cnccc21 | 93.4% (inactive)
85 | COc1cccc(C(=O)CSc2nnc(-c3cc(OC)cc(OC)c3)o2)c1 | 91.3% (inactive)
86 | Brc1cccc(-c2nnc3sc(CNC4CCCC4)cn23)c1 | 96.9% (inactive)
87 | OC1(Cc2ccn[nH]2)CCCCC1 | 105% (inactive)
88 | COC(=O)/C(=C\Nc1ccc(Cl)cc1Cl)NC(=O)c1ccc(Cl)cc1Cl | 96% (inactive)
89 | COc1ccc(CNC(=O)C(C#N)c2nc3ccccc3nc2N2CCN(C)CC2)cc1 (centres undefined) | 97.9% (inactive)
90 | COc1ccc2nc(NC(=O)CSC3=NCCS3)sc2c1 | 110% (inactive)
91 | COc1ccc2nc3oc(C(=O)N4CCN(c5ccccc5F)CC4)cc3cc2c1 | 108% (inactive)
92 | CCCCCCOC(=O)C(C#N)c1nc2ccccc2nc1N1CCN(C)CC1 (centres undefined) | 90.4% (inactive)
93 | Cc1nn(-c2ccc(F)cc2)c(C)c1NS(=O)(=O)c1ccc(Cl)cc1 | 90.7% (inactive)
94 | COc1ccc(-c2nnc(SCCc3ccccc3)n2N)cc1 | 113% (inactive)
